Consider 49 compounds from ChEMBL document CHEMBL4033795, “Design, Synthesis, and Structure-Activity Relationship Study of 2-Oxo-3,4-dihydropyrimido[4,5- d]pyrimidines as New Colony Stimulating Factor 1 Receptor (CSF1R) Kinase Inhibitors” (J Med Chem, 2018).

Assay [1] concerns the target Macrophage colony-stimulating factor 1 receptor (Homo sapiens, UniProt P07333). Kind of assay: Inhibition of recombinant human His-tagged CSF1R cytoplasmic domain (538 to 910 residues) expressed in baculovirus using tyr4 peptide as substrate after 1 hr by FRET-based Z'-Lyte assay. In short, it runs like this: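 Z′-Lyte FRET assay with CSF1R or EGFR and 2 μM Tyr4 peptide substrate in 1× kinase buffer. ATP was supplied as a 100 μM solution, a stock and not the final concentration. Compounds were 3-fold serially diluted in DMSO. Reaction ran 1 h at room temperature, followed by 1 h development and a stop reagent. Phospho-peptide, no-ATP and DMSO controls were included. IC50 by curve fitting; mean of at least three independent experiments.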

The target in assay [2] is Epidermal growth factor receptor (Homo sapiens, UniProt P00533). Kind of assay: Inhibition of recombinant human wild type GST-tagged EGFR cytoplasmic domain (668 to 1210 residues) expressed in baculovirus using tyr4 peptide as substrate after 1 hr by FRET-based Z'-Lyte assay.
Chain of Epidermal growth factor receptor (P00533 whole entry, the tested form may be a part): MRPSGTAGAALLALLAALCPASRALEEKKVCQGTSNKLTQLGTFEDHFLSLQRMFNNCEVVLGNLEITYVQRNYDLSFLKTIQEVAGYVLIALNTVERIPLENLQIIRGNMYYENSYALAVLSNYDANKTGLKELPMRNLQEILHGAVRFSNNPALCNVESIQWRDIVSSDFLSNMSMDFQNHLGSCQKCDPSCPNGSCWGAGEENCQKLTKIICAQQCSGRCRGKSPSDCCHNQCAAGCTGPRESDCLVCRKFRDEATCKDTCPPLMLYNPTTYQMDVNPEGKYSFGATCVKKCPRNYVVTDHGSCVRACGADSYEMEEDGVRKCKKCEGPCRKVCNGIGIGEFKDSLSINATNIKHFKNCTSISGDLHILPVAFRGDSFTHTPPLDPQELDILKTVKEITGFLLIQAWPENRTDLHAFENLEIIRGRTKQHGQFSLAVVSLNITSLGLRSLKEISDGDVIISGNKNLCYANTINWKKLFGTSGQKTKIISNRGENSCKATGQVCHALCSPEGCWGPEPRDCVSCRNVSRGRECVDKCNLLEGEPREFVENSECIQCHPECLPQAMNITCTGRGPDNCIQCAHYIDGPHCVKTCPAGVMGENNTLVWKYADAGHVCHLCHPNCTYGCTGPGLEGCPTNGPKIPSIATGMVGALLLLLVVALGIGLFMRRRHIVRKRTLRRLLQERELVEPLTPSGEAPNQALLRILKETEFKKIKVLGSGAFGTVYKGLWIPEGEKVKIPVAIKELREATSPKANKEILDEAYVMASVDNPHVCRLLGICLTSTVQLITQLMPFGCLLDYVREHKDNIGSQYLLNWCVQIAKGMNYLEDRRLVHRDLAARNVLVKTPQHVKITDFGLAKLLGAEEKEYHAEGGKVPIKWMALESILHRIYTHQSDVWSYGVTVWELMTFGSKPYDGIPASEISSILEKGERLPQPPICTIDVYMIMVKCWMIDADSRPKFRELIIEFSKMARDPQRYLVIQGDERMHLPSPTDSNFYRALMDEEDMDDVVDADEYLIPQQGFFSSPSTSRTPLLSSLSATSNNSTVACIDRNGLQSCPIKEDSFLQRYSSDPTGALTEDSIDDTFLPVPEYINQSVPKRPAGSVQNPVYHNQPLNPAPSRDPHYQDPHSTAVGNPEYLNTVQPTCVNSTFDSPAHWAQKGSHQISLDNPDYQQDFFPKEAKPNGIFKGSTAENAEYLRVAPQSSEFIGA

Chain of Macrophage colony-stimulating factor 1 receptor (P07333 whole entry, the tested form may be a part): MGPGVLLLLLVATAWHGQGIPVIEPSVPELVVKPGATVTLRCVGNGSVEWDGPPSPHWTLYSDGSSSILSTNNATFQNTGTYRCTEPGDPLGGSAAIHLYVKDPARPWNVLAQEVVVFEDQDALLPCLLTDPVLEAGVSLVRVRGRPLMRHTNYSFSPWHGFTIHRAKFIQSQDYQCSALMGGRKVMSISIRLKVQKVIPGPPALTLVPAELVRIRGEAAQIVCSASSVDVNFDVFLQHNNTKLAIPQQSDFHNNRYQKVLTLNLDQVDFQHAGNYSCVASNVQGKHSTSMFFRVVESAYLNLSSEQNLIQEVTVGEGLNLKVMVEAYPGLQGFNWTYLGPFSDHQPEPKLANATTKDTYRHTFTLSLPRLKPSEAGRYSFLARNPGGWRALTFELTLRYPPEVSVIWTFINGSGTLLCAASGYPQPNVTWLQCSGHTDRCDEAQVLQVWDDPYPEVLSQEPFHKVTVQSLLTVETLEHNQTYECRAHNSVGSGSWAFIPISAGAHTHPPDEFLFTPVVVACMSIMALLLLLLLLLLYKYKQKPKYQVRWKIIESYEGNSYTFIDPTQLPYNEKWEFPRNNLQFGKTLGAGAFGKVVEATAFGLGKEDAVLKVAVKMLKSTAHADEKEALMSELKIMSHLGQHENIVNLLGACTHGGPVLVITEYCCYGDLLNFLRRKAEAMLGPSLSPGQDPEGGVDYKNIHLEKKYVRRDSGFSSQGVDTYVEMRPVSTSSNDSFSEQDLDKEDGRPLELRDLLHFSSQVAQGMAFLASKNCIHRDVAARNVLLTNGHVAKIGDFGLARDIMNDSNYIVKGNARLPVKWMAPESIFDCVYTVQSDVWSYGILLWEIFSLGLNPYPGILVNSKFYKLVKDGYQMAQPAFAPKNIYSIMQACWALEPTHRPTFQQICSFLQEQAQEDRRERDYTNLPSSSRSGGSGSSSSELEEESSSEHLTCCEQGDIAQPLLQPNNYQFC

As usually defined, the IC50 is the point on the concentration scale where inhibition reaches its midpoint. In the case of `CCC(=O)N1CC[C@H](N2C(=O)N(c3ccccc3Cl)Cc3cnc(Nc4ccc(N5CCN(C)CC5)c(C)c4)nc32)C1`, the 50% inhibitory concentration (IC50) in assay [1] was found to be 5 nM; in assay [2], 15.7 nM.
Consider `CCC(=O)N1CC[C@H](N2C(=O)N(c3ccc(C)cc3)Cc3cnc(Nc4ccc(N5CCN(C)CC5)c(C)c4)nc32)C1`, for which the IC50 in assay [1] came to 20.6 nM; in assay [2] it was 377 nM.
In the case of `CCC(=O)N1CC[C@H](N2C(=O)N(c3cc(OC)ccc3F)Cc3cnc(Nc4ccc(N5CCN(C)CC5)c(Cl)c4)nc32)C1`, the values for the half-maximal inhibitory concentration (IC50) in assay [1] and in assay [2] were 14.8 nM and 1200 nM, respectively.
Take `CCC(=O)N1CC[C@H](N2C(=O)N(c3cccc(OC(F)(F)F)c3)Cc3cnc(Nc4ccc(N5CCN(C)CC5)c(C)c4)nc32)C1`: the results for the 50% inhibitory concentration (IC50) in assay [1] and in assay [2] were 151 nM and 889 nM, respectively.
For `CCC(=O)N1CC[C@H](N2C(=O)N(c3ccc(Cl)cc3)Cc3cnc(Nc4ccc(N5CCN(C)CC5)c(C)c4)nc32)C1`, in that order: 14.8 nM and 383 nM.
For `Cc1cc(Nc2ncc3c(n2)N([C@H]2CCN(C(=O)C4CC4)C2)C(=O)N(c2ccccc2Cl)C3)ccc1N1CCN(C)CC1`, in that order: 20.7 nM and 28.7 nM.
The corresponding values for `C=CC(=O)N1CC[C@H](N2C(=O)N(c3ccccc3Cl)Cc3cnc(Nc4ccc(N5CCN(C)CC5)c(C)c4)nc32)C1` are 30 nM and 0.5 nM.
Regarding `FC(F)(F)c1ccc(CNc2ccc(Cc3c[nH]c4ncc(Cl)cc34)cn2)cn1` [PEXIDARTINIB], the half-maximal inhibitory concentration (IC50) in assay [2] was > 10000 nM.
In the case of `CCC(=O)N1CC[C@H](N2C(=O)N(c3ccc(OC)cc3)Cc3cnc(Nc4ccc(N5CCN(C)CC5)c(C)c4)nc32)C1`, the 50% inhibitory concentration (IC50) in assay [1] turned out to be 5.8 nM; in assay [2] it was 153 nM.
In the case of `CCC(=O)N1CC[C@H](N2C(=O)N(c3ccccc3F)Cc3cnc(Nc4ccc(N5CCN(C)CC5)c(C)c4)nc32)C1`, the IC50 was 5.2 nM in assay [1] and 17.6 nM in assay [2].
For `CCC(=O)N1CC[C@H](N2C(=O)N(c3cccc(C)c3)Cc3cnc(Nc4ccc(N5CCN(C)CC5)c(C)c4)nc32)C1`, in that order: 16.4 nM and 365 nM.
`CCC(=O)N1CC[C@H](N2C(=O)N(c3cc(OC)ccc3F)Cc3cnc(Nc4ccc(N5CCN(C)CC5)cc4C)nc32)C1`: the 50% inhibitory concentration (IC50) came out at 20.2 nM in assay [1] and 2500 nM in assay [2].
As for `CCC(=O)N1CC[C@@H](N2C(=O)N(c3ccccc3Cl)Cc3cnc(Nc4ccc(N5CCN(C)CC5)c(C)c4)nc32)C1`, the IC50 in assay [1] came to 20.9 nM; in assay [2], 23.4 nM.
For `Cc1cc(Nc2ncc3c(n2)N([C@H]2CCN(C(=O)C(C)(C)C)C2)C(=O)N(c2ccccc2Cl)C3)ccc1N1CCN(C)CC1`, in that order: 20.1 nM and 29.4 nM.
The corresponding values for `CCCN1CC[C@H](N2C(=O)N(c3ccccc3Cl)Cc3cnc(Nc4ccc(N5CCN(C)CC5)c(C)c4)nc32)C1` are 181 nM and 52.8 nM.
With `CCC(=O)N1CC[C@H](N2C(=O)N(c3ccccc3C)Cc3cnc(Nc4ccc(N5CCN(C)CC5)c(C)c4)nc32)C1`, the IC50 in assay [1] stood at 5.6 nM; in assay [2] it was 7.6 nM.
The corresponding values for `CCC(=O)N1CC[C@H](N2C(=O)N(c3ccccc3OC)Cc3cnc(Nc4ccc(N5CCN(C)CC5)c(C)c4)nc32)C1` are 5.1 nM and 27.4 nM.
Turning to `CCC(=O)N1CC[C@H](N2C(=O)N(c3cc(OC)ccc3F)Cc3cnc(Nc4ccc(N5CCN(C)CC5)c(C(C)C)c4)nc32)C1`, the values for the IC50 in assay [1] and in assay [2] were 25.8 nM and 365 nM, respectively.
As to `Cc1cc(Nc2ncc3c(n2)N([C@H]2CCN(C(=O)C4CCCC4)C2)C(=O)N(c2ccccc2Cl)C3)ccc1N1CCN(C)CC1`, the IC50 was 28.4 nM in assay [1] and 25.5 nM in assay [2].
For the compound `CCC(=O)N1CC[C@H](N2C(=O)N(c3cccc(OC(F)F)c3)Cc3cnc(Nc4ccc(N5CCN(C)CC5)c(C)c4)nc32)C1`, the 50% inhibitory concentration (IC50) in assay [1] was determined as 28 nM; in assay [2], 257 nM.
Consider `CCC(=O)N1CC[C@H](N2C(=O)N(c3cc(OC)ccc3F)Cc3cnc(Nc4ccc(N5CCN(C)CC5)c(CC)c4)nc32)C1`, for which the figures for the IC50 in assay [1] and in assay [2] were 10 nM and 518 nM, respectively.
The corresponding values for `CCC(=O)N1CC[C@H](N2C(=O)N(c3cc(OC)ccc3F)Cc3cnc(Nc4ccc(N5CCOCC5)c(C)c4)nc32)C1` are 25.2 nM and 626 nM.
The corresponding values for `CCC(=O)N1CC[C@H](N2C(=O)N(c3cc(OC)ccc3F)Cc3cnc(Nc4ccc(N5CCN(C)CC5)cc4)nc32)C1` are 13.6 nM and 1100 nM.
For `CCC(=O)N1CC[C@H](N2C(=O)N(c3cc(OC)ccc3F)Cc3cnc(Nc4ccc(N5CCN(C)CC5)cc4OC)nc32)C1`, in that order: 30.4 nM and 1600 nM.
As to `CCC(=O)N1CC[C@H](N2C(=O)N(c3cc(OC)ccc3F)Cc3cnc(Nc4ccc(N5CCN(C6COC6)CC5)c(C)c4)nc32)C1`, the concentration for half-maximal inhibition (IC50) in assay [1] came to 3.4 nM; in assay [2], 302 nM.
The corresponding values for `Cc1cc(Nc2ncc3c(n2)N([C@H]2CCN(C(=O)CO)C2)C(=O)N(c2ccccc2Cl)C3)ccc1N1CCN(C)CC1` are 20 nM and 7 nM.
For `CCC(=O)N1CC[C@H](N2C(=O)N(c3cc(OC)ccc3F)Cc3cnc(Nc4ccc(N5CC6(CCN(C)CC6)C5)c(C)c4)nc32)C1`, in that order: 6.5 nM and 218 nM.
As to `Cc1cc(Nc2ncc3c(n2)N([C@H]2CCN(C(=O)CC(C)C)C2)C(=O)N(c2ccccc2Cl)C3)ccc1N1CCN(C)CC1`, the IC50 in assay [1] came to 10.3 nM; in assay [2], 22.2 nM.
As for `CCC(=O)N1CC[C@H](N2C(=O)N(c3cc(OC)ccc3F)Cc3cnc(Nc4ccc(N5CCN(C)CC5)c(OC)c4)nc32)C1`, the results for the concentration for half-maximal inhibition (IC50) in assay [1] and in assay [2] were 5.8 nM and 600 nM, respectively.
As to `CCC(=O)N1CC[C@H](N2C(=O)N(c3cc(OC)ccc3F)Cc3cnc(Nc4ccc(N5CCN(C)CC5)c(C(F)(F)F)c4)nc32)C1`, the concentration for half-maximal inhibition (IC50) amounted to 31.9 nM in assay [1] and 3400 nM in assay [2].
Regarding `Cc1cc(Nc2ncc3c(n2)N([C@H]2CCN(C(=O)CN(C)C)C2)C(=O)N(c2ccccc2Cl)C3)ccc1N1CCN(C)CC1`, the IC50 in assay [1] stood at 22.7 nM; in assay [2], 26.6 nM.
For `CCC(=O)N1CC[C@H](N2C(=O)N(c3cc(OC)ccc3F)Cc3cnc(Nc4ccc(N5CCC(N(C)C)CC5)c(C)c4)nc32)C1`, in that order: 4.7 nM and 286 nM.
The corresponding values for `Cc1cc(Nc2ncc3c(n2)N([C@H]2CCN(C(=O)C(C)C)C2)C(=O)N(c2ccccc2Cl)C3)ccc1N1CCN(C)CC1` are 6.7 nM and 8.5 nM.
The corresponding values for `CCC(=O)N1CC[C@H](N2C(=O)N(c3cccc(Cl)c3)Cc3cnc(Nc4ccc(N5CCN(C)CC5)c(C)c4)nc32)C1` are 13.2 nM and 144 nM.
Turning to `CCC(=O)N1CC[C@H](N2C(=O)N(c3cc(OC)ccc3F)Cc3cnc(Nc4ccc(N5C[C@H]6CN(C)C[C@H]6C5)c(C)c4)nc32)C1`, the half-maximal inhibitory concentration (IC50) was 7 nM in assay [1] and 216 nM in assay [2].
On to `CCC(=O)N1CC[C@H](N2C(=O)N(c3cc(OC)ccc3F)Cc3cnc(Nc4ccc(N5CCN(C)CC5)c(F)c4)nc32)C1`, for which the concentration for half-maximal inhibition (IC50) in assay [1] stood at 17.1 nM; in assay [2], 1300 nM.
For the compound `CCC(=O)N1CC[C@H](N2C(=O)N(c3ccc(F)cc3)Cc3cnc(Nc4ccc(N5CCN(C)CC5)c(C)c4)nc32)C1`, the IC50 in assay [1] is 18.1 nM; in assay [2], 71.6 nM.
The corresponding values for `CCC(=O)N1CC[C@H](N2C(=O)N(c3cc(OC)ccc3F)Cc3cnc(Nc4ccc(N(C)CCN(C)C)c(C)c4)nc32)C1` are 10.3 nM and 1300 nM.
The corresponding values for `CCC(=O)N1CC[C@H](N2C(=O)N(c3cc(OC)ccc3F)Cc3cnc(Nc4ccc(N5CCC6(CCN(C)C6)C5)c(C)c4)nc32)C1` (some centres not stated) are 6.8 nM and 296 nM.
For `CCC(=O)N1CC[C@H](N2C(=O)N(c3cc(OC)ccc3F)Cc3cnc(Nc4ccc(N5CCCN(C)CC5)c(C)c4)nc32)C1`, in that order: 4.9 nM and 209 nM.
As to `CCCC(=O)N1CC[C@H](N2C(=O)N(c3ccccc3Cl)Cc3cnc(Nc4ccc(N5CCN(C)CC5)c(C)c4)nc32)C1`, the IC50 was 10.1 nM in assay [1] and 28.9 nM in assay [2].
For `CCC(=O)N1CC[C@H](N2C(=O)N(c3cccc(F)c3)Cc3cnc(Nc4ccc(N5CCN(C)CC5)c(C)c4)nc32)C1`, in that order: 15.2 nM and 35.8 nM.
The corresponding values for `CCC(=O)N1CC[C@H](N2C(=O)N(c3cc(OC)ccc3F)Cc3cnc(Nc4ccc(N5CCN(C(C)=O)CC5)c(C)c4)nc32)C1` are 25.9 nM and 148 nM.
For the compound `CCC(=O)N1CC[C@H](N2C(=O)N(c3cc(OC)ccc3F)Cc3cnc(Nc4ccc(N5CCCCC5)c(C)c4)nc32)C1`, the figures for the IC50 in assay [1] and in assay [2] were 41.2 nM and 467 nM, respectively.
For `CCC(=O)N1CC[C@H](N2C(=O)N(c3cc(OC)ccc3F)Cc3cnc(Nc4ccc(N5CCC6(CCN(C)CC6)CC5)c(C)c4)nc32)C1`, the IC50 turned out to be 6.2 nM in assay [1] and 224 nM in assay [2].
For `CC(=O)N1CC[C@H](N2C(=O)N(c3ccccc3Cl)Cc3cnc(Nc4ccc(N5CCN(C)CC5)c(C)c4)nc32)C1`, in that order: 5.5 nM and 12.1 nM.
The corresponding values for `CCC(=O)N1CC[C@H](N2C(=O)N(c3cc(OC)ccc3F)Cc3cnc(Nc4ccc(N5CCN(C)[C@@H](C)C5)c(C)c4)nc32)C1` are 7.2 nM and 715 nM.
The corresponding values for `Cc1cc(Nc2ncc3c(n2)N([C@H]2CCN(C(=O)C4CCCCC4)C2)C(=O)N(c2ccccc2Cl)C3)ccc1N1CCN(C)CC1` are 30.6 nM and 24.9 nM.
Consider `CCC(=O)N1CC[C@H](N2C(=O)N(c3cc(OC)ccc3F)Cc3cnc(Nc4ccc(N5C[C@@H](C)N(C)[C@@H](C)C5)c(C)c4)nc32)C1`, for which the values for the IC50 in assay [1] and in assay [2] were 7.8 nM and 888 nM, respectively.
